# SKKanGAS inh = S. pyogenes SKKanGAS growth inhibitors in kanamycin, primary screen, streptokinase expression inhibitor project, SKKanGAS strain, BacTiter-Glo luminescence; 6 h; inhibition, % at 7.5 µM; 1.3% of 300,000 active; AID 1662, 2009;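 active means mean replicate score, as percent of positive control median, at least 50; inconclusive means mean below 50 but one replicate at or above 50; inactive means mean and every replicate below 50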;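 further: strain carries kanamycin resistance gene driven by streptokinase promoter and grows in 40 µg/ml kanamycin; loss of luminescence reflects streptokinase promoter inhibition or plain growth inhibition; 0% = median of DMSO wells and 100% = positive control at its reference dose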
# Mdm2-MdmX inh = inhibitors of human Mdm2-MdmX association, primary screen, cell-based, luminescence, split luciferase, SaOS-2, uHTS. Protein Mdm4 (Homo sapiens) + E3 ubiquitin-protein ligase Mdm2 (Homo sapiens), …. SaOS-2 split-luciferase Mdm2/MdmX complementation. inhibition, % at 8 µM. 3% of 330,000 active;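 active means inhibition of at least 50% at 8 µM in the primary screen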
# Target sequence (O15151 whole entry, looked up): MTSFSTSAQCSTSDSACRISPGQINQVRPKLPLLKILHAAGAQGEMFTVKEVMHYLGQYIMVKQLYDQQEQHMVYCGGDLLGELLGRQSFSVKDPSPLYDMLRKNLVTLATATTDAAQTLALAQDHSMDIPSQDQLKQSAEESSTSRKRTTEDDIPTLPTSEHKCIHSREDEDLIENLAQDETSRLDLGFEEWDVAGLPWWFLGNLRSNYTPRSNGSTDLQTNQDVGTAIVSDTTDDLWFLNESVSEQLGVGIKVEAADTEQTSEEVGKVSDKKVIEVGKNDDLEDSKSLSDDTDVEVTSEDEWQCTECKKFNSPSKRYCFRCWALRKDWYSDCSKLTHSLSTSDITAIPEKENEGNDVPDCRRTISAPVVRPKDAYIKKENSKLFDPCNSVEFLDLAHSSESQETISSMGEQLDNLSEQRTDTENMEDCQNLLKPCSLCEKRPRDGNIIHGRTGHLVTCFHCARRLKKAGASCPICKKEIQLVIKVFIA
# Target sequence (Q00987 whole entry, looked up): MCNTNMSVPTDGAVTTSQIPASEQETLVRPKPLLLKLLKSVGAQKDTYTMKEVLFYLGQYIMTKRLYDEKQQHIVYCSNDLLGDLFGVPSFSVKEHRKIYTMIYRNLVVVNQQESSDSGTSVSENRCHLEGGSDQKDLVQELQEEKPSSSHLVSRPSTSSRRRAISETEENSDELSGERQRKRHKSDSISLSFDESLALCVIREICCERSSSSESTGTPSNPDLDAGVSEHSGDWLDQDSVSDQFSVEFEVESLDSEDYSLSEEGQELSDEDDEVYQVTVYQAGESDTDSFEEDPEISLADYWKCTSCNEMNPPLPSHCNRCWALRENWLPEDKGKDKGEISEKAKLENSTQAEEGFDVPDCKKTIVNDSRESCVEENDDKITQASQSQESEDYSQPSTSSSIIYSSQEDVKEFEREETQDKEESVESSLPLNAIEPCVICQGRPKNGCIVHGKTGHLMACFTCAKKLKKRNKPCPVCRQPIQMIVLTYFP
# Beta apoptosis = inhibitors of cytokine-induced beta cell apoptosis, primary screen, luminescence. INS-1E cytokine-induced death, ATP luminescence, 48 h; percent of positive-control rescue, neutral wells zero. protection from apoptosis, % (concentration not given with the values). 0.8% of 300,000 active;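 active means Every replicate reaches about 75%, or at least half do and their mean reaches it too, limit read from the data; inconclusive means At least half of replicates reach the limit but their mean does not; inactive means Under half of replicates reach the limit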;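 further: 0% = cytokine-treated negative control wells and 100% = positive control rescue; higher means more ATP so stronger rescue from cytokine killing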
# T cruzi inh = inhibitors of intracellular T. cruzi growth, primary screen, luminescence, NIH3T3 host cells. T. cruzi beta-gal in NIH3T3, 90 h. inhibition, % (no concentration beside the values). 1.4% of 300,000 active. AID 1885, 2009;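 active means mean inhibition across valid replicates above about 55%, limit read from the data; inconclusive means mean below that limit but half or more replicates reach it; inactive means mean below it, under half of replicates reach it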;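 further: signal also drops with host cell toxicity which is not excluded here; 0% = plate median of DMSO wells and 100% = zero luminescence signal; higher percent means less beta-gal luminescence so fewer parasites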
#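 compound dosing = single 50 nL compound addition per well in DMSO | material = NIH/3T3 host cells with β-galactosidase reporter T. cruzi | input = 5,000 host fibroblasts per well | timing = ≥90 h infection period, 3 h prior cell attachment | read-out basis = percent inhibition of parasite-derived β-gal signal | detection = GalScreen β-gal luminescence, detergent lysis, 60 min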
# CSC inhib = cancer stem cell viability inhibitors, primary screen, luminescence | inhibition, % at 7.5 µM | 1.1% of 300,000 active | cancer stem cell-like cells viability; in the data active means inhibition above about 75%; inconclusive means no clear call, values can overlap the other calls; tested in HMLE shEcad cells
# L major viab = Leishmania major promastigote growth inhibition, primary screen; Leishmania major promastigotes, resazurin fluorescence viability; inhibition, % at 10 µM; 9% of 200,000 active; AID 1063, 2008; in the data active means inhibition above about 50%;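 further: promastigotes grown with compound for 44 hours at 28 °C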
# Mdm2-MdmX conf = Mdm2-MdmX complex disruptors, retested hits, confirmation, luminescence, single concentration. shares compounds with Mdm2-MdmX inh. Mdm2-MdmX binding, luminescent assay. inhibition, % at 8 µM. 55% of 10,000 active; in the data active means inhibition above about 40%
# FLuc counter = full-length luciferase signal inhibition, confirmation, counter-screen for Mdm2/MdmX interaction inhibitor project, cell-based, single concentration, SaOS-2; 77% of 6,200 active; inhibition, % at 8 µM; SaOS-2 full-length luciferase counterscreen, luminescence; shares compounds with Mdm2-MdmX inh;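 active means mean inhibition at 8 µM reaching about 37%, which flags the compound as non-specific, limit read from the data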;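 further: p53-null SaOS-2 cells with luciferase driven by a doxycycline-inducible promoter; compound on cells about two nights before reading with doxycycline added after day one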
# * hit, by the source's call; u = inconclusive; x = not tested or not shown. Only some compounds are listed: those with a hit (about 9.4% of all), similar ones and a draw of the others.
SMILES,SKKanGAS inh,Mdm2-MdmX inh,Beta apoptosis,T cruzi inh,CSC inhib,L major viab,Mdm2-MdmX conf,others
Cn1nnnc1Sc1ncnc2scc(-c3ccc(Br)cc3)c12,x,99*,2,x,x,x,100*,FLuc counter=53*
Cn1c(Nc2ccccc2)nc2ccccc21,-4,7,6,-10,4,x,x,
O=C(CC1C[C@H](C(=O)N2CCCCC2)[C@@]2(CCc3ccccc3)c3[nH]c4ccccc4c3CCN2C1=O)NCCC1=CCCCC1 (some centres undefined),x,79*,22,x,x,x,23,
CN(C)C(=O)c1ccc(-n2cccn2)nc1,-2,10,-1,-4,-19,-7,x,
CCOc1ccc(OCCC(=O)OCC(=O)NC2CCCCC2)cc1,-9,8,-2,-3,-4,x,x,
CC(C)C(=O)N1CCN(c2ccc(NC(=O)c3ccc([N+](=O)[O-])o3)cc2)CC1,8,72*,3,50,21,99*,52*,FLuc counter=23
CCOC(=O)CCNC(=O)N1CCCC(Cc2ccccc2)(C(=O)OCC)C1 (centres undefined),1,5,x,-5,-5,x,x,
Cc1nn2c(NCc3ccccn3)cc(C(C)C)nc2c1-c1ccccc1,101*,64*,61,54,51,x,41*,FLuc counter=29
CSc1ccc(/C=N/NC(=O)c2ccccc2Cl)cc1,-3,-17,3,2,33,4,x,
N#Cc1ccc(S(=O)(=O)NC2CCCCNC2=O)cc1 (centres undefined),-8,32,-4,0,-5,x,x,
O=C(N/N=C/c1cccc([N+](=O)[O-])c1)C1CC(=O)N(c2ccc(F)cc2)C1 (centres undefined),1,9,-4,12,x,-1,x,
C=CCOc1ccc(/C=C/C(=O)Nc2ccc(C(=O)NC)cc2)cc1,1,75*,-5,-4,7,-9,5,
O=C(Nc1cc(Cl)ccc1Cl)c1cc(-c2ccco2)on1,-4,62*,-3,7,-5,x,12,
Cc1ccc(N2C(=O)c3cccc4c(N5CCN(C)CC5)ccc(c34)C2=O)c2cccnc12,7,66*,-1,41,17,4,65*,FLuc counter=57*
Cc1ccc(OCC(=O)NNc2c3ccccc3nc3ccccc23)cc1,13,56*,58,42,13,97*,27,
COc1ccc(N/C(N)=N/c2nc(CSc3nnc(C)s3)cc(=O)[nH]2)cc1,-7,52*,5,-56,1,-1,65*,FLuc counter=65*
CCOC(=O)c1sc(/S(C)=N\S(=O)(=O)c2cccc(Cl)c2)c2c1CCC=C2 (centres undefined),5,30,-4,1,-23,x,x,
Cc1ccc(C(=O)CC(=O)c2ccc(C(C)(C)C)cc2)cc1,8,30,0,-24,16,-4,x,
CC(=O)SC1CC2=CC(=O)CCC2(C)C2CCC3(C)C(CCC34CCC(=O)O4)C12 (centres undefined),-7,51*,x,15,-7,9,48*,FLuc counter=96*
CCn1c(=O)c(=O)[nH]c2cc(C(=O)NC3CCCC3)ccc21,-8,9,-3,-10,x,-3,x,
Cc1ccc(CNS(=O)(=O)c2ccc3c(c2)NC(=O)CS3)cc1,-4,-1,0,-7,15,x,x,
COC(=O)c1cn(C(=O)c2ccccc2Cl)c2ccccc12,11,19,-5,-2,32,7,x,
O=C(c1cc([N+](=O)[O-])ccc1Cl)N1CCN(Cc2ccc3c(c2)OCO3)CC1,-3,25,2,-3,-5,14,x,
Cc1cc(C)cc(C(=O)O/N=C(\N)c2ccc(Br)cc2)c1,-9,100*,8,35,5,3,78*,FLuc counter=90*
COCCn1c(SCC(=O)Nc2cc(C)on2)nc2cc(Cl)ccc2c1=O,x,64*,2,x,x,x,6,
